Experimental data: ChEMBL document CHEMBL4406805, “Development of Inhibitors against Mycobacterium abscessus tRNA (m1G37) Methyltransferase (TrmD) Using Fragment-Based Approaches” (J Med Chem, 2019)
Values after ≈ are worked out from the molar mass of the structure shown. Active and inactive are the calls of the source. The rule behind the calls is not given here.

Columns and labels:
[1] = system: Mycobacteroides abscessus; assay: Binding affinity to Mycobacterium abscessus N-terminal His-tagged 3C protease linked full length tRNA (m1-G37) methyltransferase expressed in Escherichia coli BL21(DE3) assessed as change in melting temperature at 100 uM by SYPRO Orange dye based DSF assay
Method in brief: (§1)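 DSF with 10 μM Mab TrmD (His-tag cleaved) in 50 mM HEPES pH 7.5, 500 mM NaCl, 5x SYPRO Orange. Final DMSO was 5%, either as ligand stock or as DMSO alone. Samples were ramped from 25 to 95 °C in 0.5 °C steps of 30 s. ΔTm was taken relative to the DMSO control.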

[2] = Binding affinity to Mycobacterium abscessus N-terminal His-tagged 3C protease linked full length tRNA (m1-G37) methyltransferase expressed in Escherichia coli BL21(DE3) by isothermal titration calorimetry; set-up: species or system Mycobacteroides abscessus
Method in brief: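 ITC at 25 °C. TrmD (33 or 100 μM in cell) was dialysed overnight at 4 °C into 50 mM HEPES pH 7.5, 500 mM NaCl, 5% glycerol, with final DMSO 2–10%. Ligand:protein was 10–20:1. A 0.2 μL injection was discarded, followed by 19×2 or 39×1 μL injections at 60–150 s spacing. No-protein blanks were subtracted. Data were fitted to a one-site model (N fixed at 1 for weak binders). Mostly n = 1 with fit error; SD when n > 1.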

[3] = system: Mycobacteroides abscessus; assay: Binding affinity to Mycobacterium abscessus N-terminal His-tagged 3C protease linked full length tRNA (m1-G37) methyltransferase expressed in Escherichia coli BL21(DE3) assessed as change in melting temperature at 5 mM by SYPRO Orange dye based DSF assay; method in brief: as §1
[4] = Antimycobacterial activity against Mycobacterium abscessus subsp. abscessus ATCC 19977 by CLSI M07-A9 protocol based method; type: functional; settings: Mycobacteroides abscessus
[5] = system: Mycobacterium tuberculosis; assay: Antimycobacterial activity against Mycobacterium tuberculosis H37Rv incubated for 2 weeks in presence of GAST-Fe medium; type: functional; settings: 336 h
[6] = system: Mycobacterium tuberculosis; assay: Antimycobacterial activity against Mycobacterium tuberculosis H37Rv incubated for 2 weeks in presence of 7H9/DPPC medium; type: functional; settings: 336 h
[7] = system: Mycobacterium tuberculosis; assay: Antimycobacterial activity against Mycobacterium tuberculosis H37Rv incubated for 2 weeks in presence of 7H9/ADC medium; type: functional; settings: 336 h
[8] = system: Mycobacterium tuberculosis; assay: Antimycobacterial activity against Mycobacterium tuberculosis H37Rv incubated for 2 weeks in presence of 7H9/glucose medium; type: functional; settings: 336 h
[9] = system: Mycobacteroides abscessus; assay: Binding affinity to Mycobacterium abscessus N-terminal His-tagged 3C protease linked full length tRNA (m1-G37) methyltransferase expressed in Escherichia coli BL21(DE3) by reverse isothermal titration calorimetry
Method in brief: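 Reverse ITC at 25 °C. 420 μM TrmD was injected into 35 μM ligand in the cell. Buffer was 50 mM HEPES pH 7.5, 500 mM NaCl, 5% glycerol with DMSO; blank titrations were subtracted. Data were fitted to a one-site binding model, otherwise as for forward titrations.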

[10] = system: Mycobacteroides abscessus; assay: Binding affinity to Mycobacterium abscessus N-terminal His-tagged 3C protease linked full length tRNA (m1-G37) methyltransferase expressed in Escherichia coli BL21(DE3) after 15 mins by mass Spectrometry
Method in brief: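 Native nanoESI-MS. His-tag was removed with 3C protease before IMAC and gel filtration. TrmD was exchanged into 200 mM ammonium acetate pH 7.0. Protein (20 μM in titration) was equilibrated at room temperature for at least 15 min alone or with ligand (12.5–100 μM; 100 μM for screening) in 5% DMSO. Read-out was ligand occupancy (singly or doubly bound) of the 13+ and 14+ charge states.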

## COc1cc(COC(=O)c2cn[nH]c2)cc(Cc2cccnc2)c1
[1]
  ΔTm: 3 °C
[2]
  Kd: 12 µM

## Nc1cc(-c2ccc3ccn(Cc4ccccn4)c3c2)[nH]n1
[1]
  ΔTm: 3.1 °C
[2]
  Kd: 12 µM

## COc1cccc(-c2cc(N)n[nH]2)c1
[3]
  ΔTm: -0.5 °C

## COc1cccc(Cn2ccc3ccc(-c4cc(N)n[nH]4)cc32)c1
[1]
  ΔTm: 4.6 °C
[2]
  Kd: 13 µM

## N#Cc1c(N)n[nH]c1-c1ccc2ccn(Cc3ccc(CN4CCCC4)cn3)c2c1
[1]
  ΔTm: 12 °C
[4]
  MIC: 50 µM (≈ 19.9 µg/mL)
[2]
  Kd: 92 µM

## N#Cc1c(N)n[nH]c1-c1ccc2ccn(Cc3cccnc3)c2c1
[1]
  ΔTm: 10.5 °C
[2]
  Kd: 0.18 µM

## CC(C)N1CCN(Cc2ccc(Cn3ccc4ccc(-c5[nH]nc(N)c5C#N)cc43)cc2)CC1
[5]
  MIC: 6.3 µM
[1]
  ΔTm: 11.9 °C
[6]
  MIC: 1.6 µM
[7]
  MIC: 12.5 µM
[8]
  MIC: 2.3 µM
[4]
  MIC: 50 µM (≈ 22.7 µg/mL)

## COC(=O)c1ccc(COC(=O)c2cn[nH]c2)cc1
[1]
  ΔTm: 0.9 °C

## N#Cc1c(N)n[nH]c1-c1ccc2ccn(Cc3ccc(O)nc3)c2c1
[1]
  ΔTm: 8.3 °C
[2]
  Kd: 1.3 µM

## Nc1cc(-c2ccc3ccn(Cc4ccc(CN5CCCCC5)cc4)c3c2)[nH]n1
[5]
  MIC: 50 µM
[1]
  ΔTm: 7.2 °C
[6]
  MIC: 12.5 µM
[7]
  MIC: > 100 µM
[8]
  MIC: 25 µM
[4]
  MIC: 50 µM (≈ 19.3 µg/mL)

## OB(O)c1ccc2cc[nH]c2c1
[3]
  ΔTm: 4 °C
[2]
  Kd: 260 µM

## COc1cc(COC(=O)c2cn[nH]c2)cc(-c2cccnc2)c1
[1]
  ΔTm: 3.8 °C
[2]
  Kd: 6.7 µM

## COc1ccc(-c2cc(N)[nH]n2)cc1
[3]
  ΔTm: 3 °C
[2]
  Kd: 170 µM

## Nc1cc(-c2ccccc2)n[nH]1
[3]
  ΔTm: 1.5 °C

## O=C(OCc1cccc(OCc2ccccn2)c1)c1cn[nH]c1
[1]
  ΔTm: 2.5 °C

## N#Cc1c(N)n[nH]c1-c1ccc2cc[nH]c2c1
[1]
  ΔTm: 4.4 °C
[2]
  Kd: 5 µM

## NC(=O)c1ccccc1Cn1ccc2ccc(-c3cc(N)n[nH]3)cc21
[1]
  ΔTm: 1.4 °C

## N#Cc1c(N)n[nH]c1-c1ccc2c(Cl)cn(Cc3cccnc3)c2c1
[1]
  ΔTm: 5.8 °C
[2]
  Kd: 8.5 µM

## CCOC(=O)c1cn[nH]c1
[1]
  ΔTm: 0.4 °C
[3]
  ΔTm: 4 °C
[2]
  Kd: 89 µM

## CCNC(=O)c1cn[nH]c1
[3]
  ΔTm: 0.4 °C

## O=C(OCc1ccc([N+](=O)[O-])cc1)c1cn[nH]c1
[1]
  ΔTm: 0.4 °C

## CN1CCCCC1Cn1ccc2ccc(-c3[nH]nc(N)c3C#N)cc21 (racemic)
[1]
  ΔTm: 8.8 °C
[2]
  Kd: 0.59 µM

## N#Cc1c(N)n[nH]c1-c1ccc2ccn(Cc3ccnc4ccccc34)c2c1
[1]
  ΔTm: 10.3 °C

## Cc1ccc(-c2cc(N)[nH]n2)cc1
[3]
  ΔTm: 1.4 °C

## COc1cccc(COC(=O)c2cn[nH]c2)c1
[1]
  ΔTm: 3.5 °C
[2]
  Kd: 14 µM

## CCOc1cccc(COC(=O)c2cn[nH]c2)c1
[1]
  ΔTm: 3.1 °C
[2]
  Kd: 11 µM

## CN1CCCC(Cn2ccc3ccc(-c4[nH]nc(N)c4C#N)cc32)C1 (racemic)
[1]
  ΔTm: 10.9 °C
[9]
  Activity: Active
[2]
  Kd: 0.36 µM

## COc1ccc(Cn2ccc3ccc(-c4cc(N)n[nH]4)cc32)cc1
[1]
  ΔTm: 3.4 °C
[2]
  Kd: 59 µM

## N#Cc1ccccc1Cn1ccc2ccc(-c3cc(N)n[nH]3)cc21
[1]
  ΔTm: 4.4 °C
[2]
  Kd: 12 µM

## N#Cc1c(N)n[nH]c1-c1ccc2ccn(Cc3ccccn3)c2c1
[1]
  ΔTm: 8.3 °C
[2]
  Kd: 0.5 µM

## OB(O)c1ccc2[nH]ccc2c1
[3]
  ΔTm: 1.3 °C

## Nc1cc(-c2ccc3ccn(Cc4ccccc4)c3c2)[nH]n1
[10]
  Activity: Active
[1]
  ΔTm: 3.4 °C
[2]
  Kd: 19 µM

## N#Cc1c(N)n[nH]c1-c1ccc2ccn(Cc3ccncc3)c2c1
[5]
  MIC: 50 µM
[1]
  ΔTm: 11.5 °C
[7]
  MIC: > 100 µM
[4]
  MIC: 50 µM (≈ 15.7 µg/mL)
[2]
  Kd: 0.12 µM

## COC(=O)COc1cccc(COC(=O)c2cn[nH]c2)c1
[1]
  ΔTm: 2.6 °C
[2]
  Kd: 10 µM

## O=C(O)c1ccc2cc[nH]c2c1
[3]
  ΔTm: -0.6 °C

## CN1CCN(Cc2ccc(Cn3ccc4ccc(-c5[nH]nc(N)c5C#N)cc43)cc2)CC1
[5]
  MIC: 25 µM
[1]
  ΔTm: 12 °C
[6]
  MIC: 6.3 µM
[8]
  MIC: 12.5 µM
[4]
  MIC: 50 µM (≈ 21.3 µg/mL)
[2]
  Kd: 73 µM

## COc1cc(COC(=O)c2cn[nH]c2)cc(N2CCCC2)c1
[1]
  ΔTm: 3 °C
[2]
  Kd: 10 µM

## Cc1c(N)n[nH]c1-c1ccc2ccn(Cc3ccc(CN4CCCC4)cc3)c2c1
[1]
  ΔTm: 6.1 °C

## N#Cc1c(N)n[nH]c1-c1ccc2ccn(Cc3ccc(CN4CCCCC4)cc3)c2c1
[5]
  MIC: 50 µM
[1]
  ΔTm: 12.6 °C
[7]
  MIC: 100 µM
[8]
  MIC: 25 µM
[4]
  MIC: 50 µM (≈ 20.5 µg/mL)

## N#Cc1cccc(COC(=O)c2cn[nH]c2)c1
[1]
  ΔTm: 2.8 °C
[2]
  Kd: 30 µM

## CCOC(=O)c1cnn(CC#Cc2cc(COC(=O)c3cn[nH]c3)cc(OC)c2)c1
[1]
  ΔTm: 9.6 °C
[2]
  Kd: 4.6 µM

## O=C(OCc1ccccc1)c1cn[nH]c1
[1]
  ΔTm: 3.1 °C
[2]
  Kd: 33 µM

## O=C(OCc1cccc(OCCc2ccccc2)c1)c1cn[nH]c1
[1]
  ΔTm: 3 °C

## N#Cc1c(N)n[nH]c1-c1ccc2ccn(Cc3cccnc3O)c2c1
[1]
  ΔTm: 5.5 °C
[2]
  Kd: 3.2 µM

## N#Cc1c(N)n[nH]c1-c1ccc2ccn(Cc3ccccc3)c2c1
[10]
  Activity: Active
[1]
  ΔTm: 10.1 °C

## N#Cc1c(N)n[nH]c1-c1ccc2ccn(Cc3ccc(CN4CCCC4)cc3)c2c1
[10]
  Activity: Active
[1]
  ΔTm: 12.9 °C
[6]
  MIC: 12.5 µM
[7]
  MIC: > 100 µM
[8]
  MIC: 25 µM
[4]
  MIC: 50 µM (≈ 19.8 µg/mL)
[2]
  Kd: 27 µM

## N#Cc1c(N)n[nH]c1-c1ccc2ccn(Cc3ccc(CN4CCOCC4)cc3)c2c1
[5]
  MIC: 50 µM
[1]
  ΔTm: 12.6 °C
[6]
  MIC: 50 µM
[7]
  MIC: > 100 µM
[8]
  MIC: 100 µM
[4]
  MIC: 50 µM (≈ 20.6 µg/mL)

## Nc1cc(-c2ccc3cc[nH]c3c2)[nH]n1
[1]
  ΔTm: 1.1 °C
[3]
  ΔTm: 4.8 °C
[2]
  Kd: 110 µM

## Nc1cc(-c2ccc3ccn(Cc4ccc(CN5CCCC5)cc4)c3c2)[nH]n1
[5]
  MIC: 25 µM
[1]
  ΔTm: 7 °C
[6]
  MIC: 6.3 µM
[7]
  MIC: 100 µM
[8]
  MIC: 12.5 µM
[4]
  MIC: 50 µM (≈ 18.6 µg/mL)
[2]
  Kd: 490 µM
